Data taken from ChEMBL document CHEMBL1157417, “Synthetic and pharmacological studies on new simplified analogues of the potent actin-targeting Jaspamide” (Bioorg Med Chem, 2008).
The source made the active and inactive calls. The calls are words filed in the database; no cut-off is given here.

Key:
Assay type in all cases: functional, cell-based
[1] = test system: A498; test: Effect on morphology in human A498 cells assessed as cell aberration at 100 umol after 16 hrs by microfilament immunofluorescence assay
In short: (§1)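 A-498 cells grown to near-confluency on glass coverslips, then exposed 16 h. Cytochalasin B served as the microfilament-depolymerising positive control. Microfilaments stained with monoclonal anti-actin and microtubules with monoclonal anti-β-tubulin, both visualised with fluorescein-conjugated anti-mouse IgG. Scored for binucleation and other cellular aberration.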

[2] = test system: A498; test: Cytotoxicity against human A498 cells after 48 hrs by SRB binding assay; conditions: A498, 48 h
In short: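 A498 kidney adenocarcinoma cells kept in R-MEM with 10% FBS and 50 µg/mL gentamycin, 37 °C, 5% CO2. Seeded at about 15% confluency and left 24 h to attach. Treated in triplicate with varying concentrations for 48 h. Survival read by sulforhodamine B binding as a percentage of control cultures.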

[3] = test system: A498; test: Effect on morphology in human A498 cells assessed as appearance of binucleated cells after 16 hrs by microfilament immunofluorescence assay; in short: as §1

## C[C@@H]1NC(=O)CC/C=C/CCCOC(=O)C[C@H](c2ccccc2)NC(=O)[C@@H](Cc2c[nH]c3ccccc23)NC1=O
[1]
  Activity: inactive
[2]
  IC50: 25 µM

## C=C1[C@@H](C)[C@H]2[C@H](Cc3ccccc3)NC(=O)[C@]23OC(=O)/C=C/[C@H](O)CCC[C@@H](C)C/C=C/[C@H]3[C@@H]1O
[3]
  Activity: Active

## C[C@@H]1NC(=O)CCNC(=O)CCCNC(=O)C[C@H](c2ccccc2)NC(=O)[C@@H](Cc2c[nH]c3ccccc23)NC1=O
[1]
  Activity: inactive

## C[C@@H]1NC(=O)CCNC(=O)CCCNC(=O)CCNC(=O)[C@@H](Cc2c[nH]c3ccccc23)NC1=O
[1]
  Activity: inactive

## C[C@@H]1NC(=O)CCCCCCCNC(=O)C[C@H](c2ccccc2)NC(=O)[C@@H](Cc2c[nH]c3ccccc23)NC1=O
[1]
  Activity: inactive

## CC1/C=C/CCCOC(=O)C[C@H](c2ccccc2)NC(=O)[C@@H](Cc2c[nH]c3ccccc23)NC(=O)[C@H](C)NC(=O)C1 (stereo not given in full)
[1]
  Activity: inactive
[2]
  IC50: 25 µM

## COc1ccc([C@H]2CC(=O)NCCCC(=O)NCCC(=O)N[C@@H](C)C(=O)N[C@H](Cc3c[nH]c4ccccc34)C(=O)N2)cc1
[1]
  Activity: inactive

## C[C@@H]1NC(=O)CC/C=C/CCCOC(=O)CCNC(=O)[C@@H](Cc2c[nH]c3ccccc23)NC1=O
[1]
  Activity: inactive
